# Screening data deposited in PubChem by several laboratories.
# Only some compounds are listed: those with a hit (about 2.9% of all), similar ones and a draw of the others.
# proKLK7 act – activates the human kallikrein-7 zymogen; P49862; purified proKLK7, EDANS-DABCYL substrate fluorescence; 100% is mature enzyme control, 0% vehicle; activation, % at 7 µM; actives 0.9% (n = 370,000);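 active = activation above the mean of all tested compounds plus 3 SD, computed per campaign excluding outliers beyond control limits, cut at about 13% in these data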
# Target sequence (P49862 whole entry, looked up): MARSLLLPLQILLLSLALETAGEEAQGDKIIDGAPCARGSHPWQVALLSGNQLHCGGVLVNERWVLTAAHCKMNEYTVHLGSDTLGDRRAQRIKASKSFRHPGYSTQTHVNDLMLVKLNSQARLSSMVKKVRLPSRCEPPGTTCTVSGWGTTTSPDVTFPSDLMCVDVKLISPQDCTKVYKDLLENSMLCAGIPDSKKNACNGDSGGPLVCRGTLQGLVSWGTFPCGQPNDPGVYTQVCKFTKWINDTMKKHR
# Tn7 DDE FP – disrupts Tn7 cyclic peptide binding to fibrin D-Dimer-E complex. actives 0.13% (n = 370,000). FP displacement of FITC-Tn7 peptide from fibrin DD(E); 0% = median of compound wells per plate. inhibition, % at 8.3 µM;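 active = inhibition above the mean of compounds falling within the control limits plus 3 SD of them, cut at about 14% in these data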;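 also: 0% = plate median of compound wells and 100% = 10 µM Aha-Tn7 peptide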
#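 system = human fibrin DD(E) protein | quantity = DD(E) 2 µM final | medium = Tris/NaCl/CaCl2 buffer, pH 7.8 | also added = labelled Tn7 tracer, 0.1 µM | compound dosing = single point at 8.3 µM | timing = compound with protein 10 min, then 3 h after probe, room temperature | signal = FP measurement | benchmarks = Aha-Tn7 high control | repeats = one replicate per compound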
# Tn6 DDE FP – DD(E)-Tn6 binding inhibition, primary FP screen. P02675. Fibrin DD(E) TRITC-Tn6 fluorescence polarization displacement. inhibition, % at 8.3 µM. actives 0.21% (n = 370,000);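 active = inhibition above a per-campaign cutoff: mean of compounds within control limits plus 3 SD, cut at about 15% in these data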;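 also: 0% = median of all compound wells on the plate and 100% = blocking peptide control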
# CRFBP-R2 agonist – agonists of human CRF-binding protein/CRF-R2 receptor complex. actives 0.46% (n = 350,000). AID 588473. HEK293 CRF-R2/CRF-BP, calcium dye fluorescence (FLIPR); percent of saturating CRF peptide response. activation, % at 13.2 µM;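 active = activation of at least 50%, plus an integration ratio under a set limit after plate pattern correction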;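 also: plate controls were neutral control wells without compound for no effect and CRF at EC100 for full effect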
# CRFBP-R2 block – antagonists of CRF-binding protein/CRF-R2 receptor complex; HEK293 CRF-R2/CRF-BP, CRF-induced calcium fluorescence; inhibition, % at 11.8 µM; actives 0.59% (n = 350,000); AID 588475;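 active = inhibition of the ligand-induced calcium signal above about 50% at the single tested concentration, limit read from the data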
# NRP1-CendR mod – NRP-1/CendR interaction modulation; O14786; FAM-RPARPAR peptide binding to NRP-1, fluorescence polarization; inhibition, % at 25 µM; actives 0.85% (n = 360,000); AID 602438;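 active = inhibition or corrected inhibition above about 18%, plus a signal ratio from 0.5 to 1.5, limit read from the data, passing the limit was not always enough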
# proKLK7 act conf – proKLK7 activation, confirmation | shares compounds with proKLK7 act | actives 68% (n = 3,200) | purified proKLK7, EDANS-DABCYL substrate fluorescence; scaled: vehicle 0, mature enzyme 100 | activation, % at 7 µM;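 active = activation, as change over the incubation, above the mean of all tested compounds plus 3 SD, cut at about 13% in these data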
# EDANS interfere – fluorescence interference counter-screen for KLK7 activators | shares compounds with proKLK7 act | EDANS-DABCYL substrate fluorescence interference, no enzyme, 4 h; solvent 0%, active enzyme control 100% | activation, % at 7 µM | actives 80% (n = 3,200) | AID 686952;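 active = activation above the all-compound mean plus 3 SD, ignoring values outside control-based bounds, cut at about 4.8% in these data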;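 also: value is the 4 h activation minus the activation read at time zero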
# The depositor's hits bear a star; · = no result given; ! = a repeat was not active.
SMILES,proKLK7 act,Tn7 DDE FP,Tn6 DDE FP,CRFBP-R2 agonist,CRFBP-R2 block,NRP1-CendR mod,proKLK7 act conf,EDANS interfere
C#CCN1C(=O)[C@]2(NCCc3c2[nH]c2ccc(OC)cc32)c2ccccc21,-1,-6,1,·,·,·,·,·
CC(=O)C1(C(=O)NCc2ccccc2)CC(c2ccccc2C(F)(F)F)=NO1 (stereo not drawn),0,-2,0,·,·,·,·,·
COc1ccccc1-c1cc(-c2ccccc2)nc(=O)[nH]1,18*,3,0,0,1,0,10,14*
COC(=O)[C@]12C[C@H](CC(=O)N3CCN(C(=O)C4CC4)CC3)C(=O)N(Cc3ccc(Cl)cc3Cl)C1=C[C@H](C1CCCC1)O[C@@H]2C,1,-3,-5,·,·,·,·,·
CC1=C(C(=O)OCC2CCCO2)C(c2ccncc2)C2=C(CC(C)(C)CC2=O)N1 (stereo not drawn),13*,0,2,0,-5,8,21*,29*
O=C(CN(C(=O)CNC(=O)c1ccco1)c1ccc2c(c1)OCO2)NC1CCCCC1,1,-7,2,0,-20,10,·,·
O=C(Nc1ncccn1)c1ccc([N+](=O)[O-])o1,817*,-1,-1,-1,13,-165,834*,835*
CCOc1ccc(OCC(=O)N2CCC3(CC2)CC(=O)c2ccccc2O3)cc1,0,2,10,0,-10,-7,·,·
N#Cc1c(-c2cccnc2)cc(-c2ccccc2)nc1N,13*,3,9,-3,-9,14,14*,13*
CN1OC[C@@H]2CN(C(=S)Nc3cc(C(F)(F)F)cc(C(F)(F)F)c3)[C@H](c3ccccc3Br)C[C@@H]21,0,2,3,·,·,·,·,·
C#CCNC(=O)C[C@H]1C[C@@]2(C(=O)OC)C(=C[C@H](C(C)(C)C)O[C@@H]2C)N(Cc2ccco2)C1=O,0,-3,-3,·,·,·,·,·
N#Cc1nc(-c2ccccc2)oc1NCCN1CCCCC1,40*,1,4,-2,-9,12,8,10*
COc1ccccc1Oc1ccc(S(=O)(=O)N2CCCC2)cc1,·,·,·,0,9,-2,·,·
CCOc1cccc(/C=N\NC(=O)c2cnccn2)c1O,0,0,5,·,·,·,·,·
CCc1cc2c(=O)c(-c3nc4ccccc4n3C)coc2c(CN2CCCCC2C)c1O (stereo not drawn),16*,-2,4,-3,10,4,8,15*
CNC(=O)OCc1cocc1COC(=O)NC,42*,0,-3,·,·,0,0,0
O=C(CCS(=O)(=O)c1ccccc1)Nc1cc(Cl)ccc1F,0,-5,0,·,·,·,·,·
CCCN(CCC)CCCNC(=O)c1cc2c(=O)n(CC)c3ccccc3c2s1,19*,2,2,0,-2,1,-8,-12
CC(C)c1cc(NCC2CCCO2)n2c(nc3ccccc32)c1C#N (stereo not drawn),21*,4,6,-1,-7,-25,-12,-17
CCOC(=O)N1CCN(C(=O)C[C@H]2C[C@@]3(C(=O)OC)C(=C[C@H](C4CCCC4)O[C@@H]3C)N(Cc3cccc4ccccc34)C2=O)CC1,0,0,1,·,·,·,·,·
Cc1[nH]c2ccccc2c1C(=O)c1c(N)[nH]c(C(=O)c2ccc(Br)cc2)c1-c1ccc(Br)cc1,0,5,-4,·,·,·,·,·
CCc1cc2c(=O)c(-c3nc4ccccc4n3C)coc2c(CN2CCCCC2)c1O,13*,0,4,-1,10,8,7,8.8*
CN1CCN(NC(=O)c2cc(-c3ccccn3)nc3ccccc23)CC1,0,3,3,1,-27,-10,·,·
CCOC(=O)Nc1c2ccccc2nc2ccccc12,14*,-6,11,-1,7,5,38*,43*
O=c1c2ccccc2[nH]c(=S)n1CCCN1CCN(c2ccccc2)CC1,0,-4,0,0,-4,1,·,·
SMILES,proKLK7 act,Tn7 DDE FP,Tn6 DDE FP,CRFBP-R2 agonist,CRFBP-R2 block,NRP1-CendR mod,proKLK7 act conf,EDANS interfere
Cc1cc(=O)c2c(N(C)C)cccc2[nH]1,82*,-2,2,-3,-3,-9,57*,69*
CCOc1ccc(/C=C/c2nc(C#N)c(NCCCOC)o2)cc1,-15,5,-2,-2,-3,-6,·,·
Cc1ccc(S(=O)(=O)N2C(=O)c3cccc4cccc2c34)cc1,0,5,-2,0,5,4,·,·
CC(C)C1NC2(C(=O)c3ccccc3C2=O)C2C(=O)N(c3ccc(F)cc3)C(=O)C12 (stereo not drawn),20*,-1,3,-1,-2,-4,1,-1
CCSc1nc2c(c(=O)[nH]1)C(c1ccc(C)cc1)C1=C(CCCC1=O)N2 (stereo not drawn),17*,6,-5,-1,5,4,-7,-7
Nc1nc2ncccn2c1-c1ccc(C(F)(F)F)cc1,26*,0,7,·,·,19,60*,63*
COC(=O)C1C(O)=C(C=NCc2ccccc2)C(=O)CC1(C)C (stereo not drawn),0,-1,1,2,4,-16,·,·
CC(Sc1ccccc1)C(=O)Nc1ccc(N2CCOCC2)cc1 (stereo not drawn),0,2,-5,-2,-8,-1,·,·
Cc1cccc(C2Nc3ccccc3C(=O)N2c2ccc(F)cc2)n1 (stereo not drawn),28*,-8,-3,-3,2,-6,23*,21*
COc1ccc(C(=O)Oc2ccc3ccc(=O)oc3c2)cc1,19*,6,13,0,5,1,122*,128*
S=C(Nc1ccc2nc(-c3ccccn3)c(-c3ccccn3)nc2c1)N1CCCCC1,·,·,·,1,-26,1,·,·
Cc1ccnc(N2CCC(C(=O)Nc3ccc4c(c3)OCO4)CC2)n1,0,-3,1,-1,12,-14,·,·
O=C(NC1=NCCS1)c1cc(-c2cccs2)nc2ccccc12,35*,-2,-1,-2,-4,12,-28,-14
c1ccc2sc(-c3csc4c3CCNC4)nc2c1,·,4,1,·,·,·,·,·
C=CCNC(=O)Nc1ccc2c(c1)[C@]1(CC(=O)N(CC(C)C)C1c1ccccc1)C(=O)N2C (stereo partly drawn),1,1,2,·,·,·,·,·
